What all share (assay type): functional
The subject of test [1] is Meyerozyma guilliermondii. The experiment in a line: Antibiofilm activity against Candida guilliermondii a410 at 0.2 mM after 24 hrs by XTT reduction assay relative to control. On the set-up: scale not given: the % may be the effect or the level left. A digest of the protocol:
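Biofilms grown on sterilized PVC disks: 1·10^6 cfu/ml Candida cells adhered for 1.5 h at 37 °C with shaking, washed with PBS, then matured 48 h at 37 °C in RPMI 1640 (MOPS, pH 7). Preformed biofilms were washed and exposed to drug, alone or in two-dimensional checkerboard combination, in RPMI 1640 for 24 h at 37 °C on a rocker.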
On the technique in general: Tetrazolium assays rely on reduction of a dye to a coloured formazan, in cell work by metabolically active cells.

Test [2] has as its system Candida albicans. The experiment in a line: Antibiofilm activity against Candida albicans ATCC 90028 after 48 hrs by XTT reduction assay relative to control. Also noted: scale not given: the % may be the effect or the level left. The method in brief:
(§1)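 Biofilms grown on autoclaved PVC disks: 1·10^6 cfu ml-1 cells, adhesion 1.5 h at 37 °C shaking 100 rpm, PBS wash, then 48 h at 37 °C in RPMI 1640 (MOPS, pH 7). Metabolic activity read by XTT–menadione reduction, 2 h at 37 °C, supernatant formazan at 490 nm, relative to drug-free control; triplicate on different days.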

Test [3] concerns Candida albicans. Description: Antibiofilm activity against Candida albicans ATCC 24433 after 48 hrs by XTT reduction assay relative to control. Also noted: scale not given: the % may be the effect or the level left. The method in brief: as §1
For test [4], the system named is Meyerozyma guilliermondii. The experiment in a line: Antibiofilm activity against Candida guilliermondii ATCC 6260 by two dimensional checkerboard dilution method in presence of aspirin. The method in brief: (§2)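 Preformed 48 h disk biofilms (RPMI 1640, MOPS pH 7, 37 °C), PBS-washed, exposed 24 h at 37 °C on rocker to two-dimensional checkerboard of anidulafungin plus NSAID in RPMI; NSAID final 0.1 µM to 100 mM. XTT reduction at 490 nm; SMIC = combination giving 50% metabolic reduction versus drug-free control; FIC index calculated; triplicate on different days.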

The test system of test [5] is Meyerozyma guilliermondii. Description: Antibiofilm activity against Candida guilliermondii a83 by two dimensional checkerboard dilution method in presence of aspirin. A digest of the protocol: (§3)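 Biofilms were grown on PVC disks from 2 ml of a 1·10^6 cfu/ml cell suspension. Adhesion ran 1.5 h at 37 °C with shaking at 100 rpm. Disks were PBS-washed, then matured 48 h at 37 °C in RPMI 1640 (MOPS, pH 7). Biofilms were washed again and given 24 h at 37 °C of anidulafungin/NSAID checkerboard combinations (NSAID final 0.1 µM–100 mM). Read-out was XTT-menadione (2 h, 37 °C, 490 nm). SMIC was defined as 50% reduction versus drug-free control, from which FICI was calculated. Triplicates were run on different days.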

The subject of test [6] is Candida albicans. The experiment in a line: Antibiofilm activity against Candida albicans ATCC 24433 assessed as fractional inhibitory concentration by two dimensional checkerboard dilution method in presence of aspirin. A digest of the protocol: as §2
In test [7] the test system is Meyerozyma guilliermondii. Description: Antibiofilm activity against Candida guilliermondii a83 assessed as fractional inhibitory concentration by two dimensional checkerboard dilution method in presence of aspirin. A digest of the protocol:
as §3

Test [8] has as its system Candida albicans. Description: Antibiofilm activity against Candida albicans ATCC 10231 by two dimensional checkerboard dilution method in presence of diclofenac. A digest of the protocol:
as §2

Test [9] relates to Candida albicans. The experiment in a line: Antibiofilm activity against Candida albicans ATCC 90028 assessed as fractional inhibitory concentration by two dimensional checkerboard dilution method in presence of diclofenac. The method in brief:
as §2

Test [10] relates to Nakaseomyces glabratus. The experiment in a line: Antibiofilm activity against Candida glabrata 18a10 by two dimensional checkerboard dilution method in presence of diclofenac. A digest of the protocol:
as §2

The subject of test [11] is Meyerozyma guilliermondii. Description: Antibiofilm activity against Candida guilliermondii ATCC 6260 by two dimensional checkerboard dilution method in presence of diclofenac. The method in brief: as §2
Test [12] has as its system Meyerozyma guilliermondii. Description: Antibiofilm activity against Candida guilliermondii ATCC 6260 assessed as fractional inhibitory concentration by two dimensional checkerboard dilution method in presence of diclofenac. A digest of the protocol: as §2
For test [13], the system named is Meyerozyma guilliermondii. The experiment in a line: Antibiofilm activity against Candida guilliermondii a410 by two dimensional checkerboard dilution method in presence of diclofenac. A digest of the protocol:
as §3

For test [14], the system named is Candida albicans. Description: Antibiofilm activity against Candida albicans ATCC 10231 assessed as fractional inhibitory concentration by two dimensional checkerboard dilution method in presence of ibuprofen. The method in brief:
as §2

In test [15] the test system is Candida albicans. Description: Antibiofilm activity against Candida albicans ATCC 90028 by two dimensional checkerboard dilution method in presence of ibuprofen. A digest of the protocol: as §2
Test [16] has as its system Nakaseomyces glabratus. The experiment in a line: Antibiofilm activity against Candida glabrata 18a10 assessed as fractional inhibitory concentration by two dimensional checkerboard dilution method in presence of ibuprofen. A digest of the protocol:
as §2

In test [17] the test system is Meyerozyma guilliermondii. Description: Antibiofilm activity against Candida guilliermondii ATCC 6260 assessed as fractional inhibitory concentration by two dimensional checkerboard dilution method in presence of ibuprofen. A digest of the protocol:
as §2

Each structure is given as a SMILES string.

The values below come from ChEMBL document CHEMBL3758165, “In vitro interactions between anidulafungin and nonsteroidal anti-inflammatory drugs on biofilms of Candida spp” (2016).

In [1], `CC(C)Cc1ccc(C(C)C(=O)O)cc1` (configuration not stated) [IBUPROFEN] displayed an Activity of 53.24%.
`CCCCCOc1ccc(-c2ccc(-c3ccc(C(=O)N[C@@H]4C[C@@H](O)[C@@H](O)NC(=O)[C@@H]5[C@@H](O)[C@@H](C)CN5C(=O)[C@H]([C@@H](C)O)NC(=O)[C@H]([C@H](O)[C@@H](O)c5ccc(O)cc5)NC(=O)[C@@H]5C[C@@H](O)CN5C(=O)[C@H]([C@H](C)O)NC4=O)cc3)cc2)cc1`: the Activity with Candida albicans [2] is on record as 16.09%; in the test with Candida albicans [3], 25.06%. For the same compound, the MIC in test [4] stood at 0.1 µg/mL; in test [5], 0.1 µg/mL; in the test with Candida albicans [8] it was 0.1 µg/mL; in the test on Nakaseomyces glabratus [10] it was 0.2 µg/mL; in [11], 0.1 µg/mL; in [13], 0.1 µg/mL. The MIC in the test on Candida albicans [15] is 0.4 µg/mL. In addition, the Ratio in the test on Candida albicans [6] turned out to be 0.05; in [7] it was 0.05; in the test with Candida albicans [9] it was 0.05; in [12], 0.05; in the test with Candida albicans [14], 0.2; in the test with Nakaseomyces glabratus [16], 0.05. For the same compound, in [17], the Ratio is 0.2.
